Experimental data taken from ChEMBL document CHEMBL5653622 (Oncotarget, 2016).
Active and inactive are the calls of the source. The rule behind the calls is not given here.

Experiments:
[1] = target: Aurora kinase B (Homo sapiens) (UniProt Q96GD4); experiment: Inhibition of human AuroraB assessed as remaining activity at 10 uM in presence of ATP by radiometric kinase assay relative to control
[2] = target: Homeodomain-interacting protein kinase 1 (Homo sapiens) (UniProt Q86Z02); experiment: Inhibition of human HIPK1 assessed as remaining activity at 10 uM in presence of ATP by radiometric kinase assay relative to control
[3] = target: Rho-associated protein kinase 2 (Homo sapiens) (UniProt O75116); experiment: Inhibition of human ROCK2 assessed as remaining activity at 10 uM in presence of ATP by radiometric kinase assay relative to control
[4] = Toxicity in Emu-Myc driven transgenic mouse transplant model of B-cell lymphoma assessed as change in body weight at 150 mg/kg, po administered for 9 days; assay type: organism-based; settings: in vivo, 216 h, time 9 day
[5] = target: RAC-beta serine/threonine-protein kinase (Homo sapiens) (UniProt P31751); experiment: Inhibition of human PKBb assessed as remaining activity at 10 uM in presence of ATP by radiometric kinase assay relative to control
RAC-beta serine/threonine-protein kinase (Homo sapiens), sequence (P31751 whole entry): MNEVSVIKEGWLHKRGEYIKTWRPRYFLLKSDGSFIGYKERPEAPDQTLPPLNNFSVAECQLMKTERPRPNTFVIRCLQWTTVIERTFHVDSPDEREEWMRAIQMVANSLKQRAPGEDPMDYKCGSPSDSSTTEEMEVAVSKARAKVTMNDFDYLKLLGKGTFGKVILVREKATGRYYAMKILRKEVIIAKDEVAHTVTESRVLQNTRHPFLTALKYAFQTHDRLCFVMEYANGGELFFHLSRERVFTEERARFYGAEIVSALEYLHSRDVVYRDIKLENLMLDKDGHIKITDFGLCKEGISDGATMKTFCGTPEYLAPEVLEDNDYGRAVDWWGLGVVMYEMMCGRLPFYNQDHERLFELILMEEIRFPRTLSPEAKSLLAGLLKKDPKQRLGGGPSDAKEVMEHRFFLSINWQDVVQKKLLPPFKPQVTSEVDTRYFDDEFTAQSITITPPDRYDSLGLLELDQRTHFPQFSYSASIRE

[6] = target: Dual specificity testis-specific protein kinase 1 (Homo sapiens) (UniProt Q15569); experiment: Inhibition of human TESK1 assessed as remaining activity at 10 uM in presence of ATP by radiometric kinase assay relative to control
[7] = target: MAP kinase-interacting serine/threonine-protein kinase 2 (Homo sapiens) (UniProt Q9HBH9); experiment: Inhibition of human MNK2 assessed as remaining activity at 10 uM in presence of ATP by radiometric kinase assay relative to control
[8] = target: SRSF protein kinase 1 (Homo sapiens) (UniProt Q96SB4); experiment: Inhibition of human SRPK1 assessed as remaining activity at 10 uM in presence of ATP by radiometric kinase assay relative to control
[9] = target: Mitogen-activated protein kinase 1 (Homo sapiens) (UniProt P28482); experiment: Inhibition of human ERK2 assessed as remaining activity at 10 uM in presence of ATP by radiometric kinase assay relative to control
[10] = target: Maternal embryonic leucine zipper kinase (Homo sapiens) (UniProt Q14680); experiment: Inhibition of human MELK assessed as remaining activity at 10 uM in presence of ATP by radiometric kinase assay relative to control
Maternal embryonic leucine zipper kinase (Homo sapiens), sequence (Q14680 whole entry, looked up): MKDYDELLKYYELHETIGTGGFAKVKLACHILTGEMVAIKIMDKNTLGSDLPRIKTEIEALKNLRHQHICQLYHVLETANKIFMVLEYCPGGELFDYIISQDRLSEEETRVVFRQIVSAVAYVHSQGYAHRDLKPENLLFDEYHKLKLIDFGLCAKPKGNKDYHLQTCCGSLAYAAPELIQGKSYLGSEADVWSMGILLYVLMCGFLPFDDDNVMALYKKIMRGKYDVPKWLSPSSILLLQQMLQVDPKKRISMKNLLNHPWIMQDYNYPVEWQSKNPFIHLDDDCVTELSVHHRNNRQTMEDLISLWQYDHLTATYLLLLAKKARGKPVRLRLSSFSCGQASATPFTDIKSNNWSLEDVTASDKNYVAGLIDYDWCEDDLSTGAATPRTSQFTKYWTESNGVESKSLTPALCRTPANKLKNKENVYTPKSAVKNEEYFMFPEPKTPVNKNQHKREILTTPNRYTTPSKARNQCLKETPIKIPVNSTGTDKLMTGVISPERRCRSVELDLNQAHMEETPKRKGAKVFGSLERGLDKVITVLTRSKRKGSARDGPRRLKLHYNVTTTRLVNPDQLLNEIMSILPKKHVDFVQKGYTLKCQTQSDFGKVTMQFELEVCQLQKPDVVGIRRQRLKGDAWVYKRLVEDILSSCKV

Mus musculus [11] = experiment: In vivo inhibition of CHK1 in CRTac:Ncr-Fox1 athymic mouse xenografted with human Calu-6 cells assessed as inhibition of CHK1 phosphorylation on S296 at 150 mg/kg, po in presence of gemcitabine and carboplatin by Western blotting analysis; assay type: functional, organism-based
Outline: (§1)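 Female CRTac:Ncr-Fox1(nu) athymic mice carried s.c. Calu6 xenografts. Tumors were taken 6h after the last inhibitor dose, lysed in CHAPS buffer, and immunoblotted with GAPDH as loading control.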

[12] = target: Casein kinase 2 (Homo sapiens) (UniProt P67870+P68400+P19784+Q8NEV1); experiment: Inhibition of human CK2 assessed as remaining activity at 10 uM in presence of ATP by radiometric kinase assay relative to control; assay type: protein assay
[13] = target: Vascular endothelial growth factor receptor 2 (Homo sapiens, UniProt P35968); experiment: Inhibition of VEGFR2 (unknown origin) by FRET based Z-LYTE kinase assay
Vascular endothelial growth factor receptor 2, sequence (P35968 whole entry): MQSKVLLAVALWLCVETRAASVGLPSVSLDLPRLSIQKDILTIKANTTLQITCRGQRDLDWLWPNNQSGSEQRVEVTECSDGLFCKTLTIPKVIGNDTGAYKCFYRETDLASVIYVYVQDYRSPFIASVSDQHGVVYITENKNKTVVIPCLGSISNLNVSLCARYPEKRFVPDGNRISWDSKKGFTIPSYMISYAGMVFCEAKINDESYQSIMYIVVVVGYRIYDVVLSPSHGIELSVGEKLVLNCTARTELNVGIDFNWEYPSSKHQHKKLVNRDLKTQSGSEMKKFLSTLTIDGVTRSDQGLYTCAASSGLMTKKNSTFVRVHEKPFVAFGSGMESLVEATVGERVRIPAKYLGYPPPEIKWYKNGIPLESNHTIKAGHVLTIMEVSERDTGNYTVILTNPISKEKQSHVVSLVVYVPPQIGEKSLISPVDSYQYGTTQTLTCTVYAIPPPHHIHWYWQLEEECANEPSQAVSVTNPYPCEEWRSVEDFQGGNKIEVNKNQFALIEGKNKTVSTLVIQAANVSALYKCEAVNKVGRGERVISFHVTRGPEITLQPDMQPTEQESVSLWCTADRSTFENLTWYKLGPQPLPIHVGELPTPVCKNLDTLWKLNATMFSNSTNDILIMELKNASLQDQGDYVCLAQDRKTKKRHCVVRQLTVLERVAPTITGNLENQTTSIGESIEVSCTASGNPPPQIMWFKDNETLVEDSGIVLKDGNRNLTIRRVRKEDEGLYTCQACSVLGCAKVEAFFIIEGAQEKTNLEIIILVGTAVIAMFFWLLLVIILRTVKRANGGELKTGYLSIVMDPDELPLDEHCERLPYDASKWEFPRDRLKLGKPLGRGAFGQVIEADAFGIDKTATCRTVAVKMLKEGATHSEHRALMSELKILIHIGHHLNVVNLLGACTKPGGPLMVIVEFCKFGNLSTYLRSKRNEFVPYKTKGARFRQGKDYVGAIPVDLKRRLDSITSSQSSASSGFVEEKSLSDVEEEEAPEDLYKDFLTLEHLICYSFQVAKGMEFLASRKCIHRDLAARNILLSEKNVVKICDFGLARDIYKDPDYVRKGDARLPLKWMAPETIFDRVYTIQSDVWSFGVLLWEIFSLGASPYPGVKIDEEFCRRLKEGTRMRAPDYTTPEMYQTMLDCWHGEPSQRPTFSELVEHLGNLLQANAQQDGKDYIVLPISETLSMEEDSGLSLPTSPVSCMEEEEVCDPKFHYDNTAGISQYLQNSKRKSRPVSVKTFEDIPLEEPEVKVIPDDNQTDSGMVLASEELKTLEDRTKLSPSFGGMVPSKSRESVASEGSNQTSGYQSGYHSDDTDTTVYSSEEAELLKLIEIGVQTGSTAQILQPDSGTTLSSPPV

[14] = target: Protein kinase C zeta type (Homo sapiens) (UniProt Q05513); experiment: Inhibition of human PKCz assessed as remaining activity at 10 uM in presence of ATP by radiometric kinase assay relative to control
Protein kinase C zeta type (Homo sapiens), sequence (Q05513 whole entry): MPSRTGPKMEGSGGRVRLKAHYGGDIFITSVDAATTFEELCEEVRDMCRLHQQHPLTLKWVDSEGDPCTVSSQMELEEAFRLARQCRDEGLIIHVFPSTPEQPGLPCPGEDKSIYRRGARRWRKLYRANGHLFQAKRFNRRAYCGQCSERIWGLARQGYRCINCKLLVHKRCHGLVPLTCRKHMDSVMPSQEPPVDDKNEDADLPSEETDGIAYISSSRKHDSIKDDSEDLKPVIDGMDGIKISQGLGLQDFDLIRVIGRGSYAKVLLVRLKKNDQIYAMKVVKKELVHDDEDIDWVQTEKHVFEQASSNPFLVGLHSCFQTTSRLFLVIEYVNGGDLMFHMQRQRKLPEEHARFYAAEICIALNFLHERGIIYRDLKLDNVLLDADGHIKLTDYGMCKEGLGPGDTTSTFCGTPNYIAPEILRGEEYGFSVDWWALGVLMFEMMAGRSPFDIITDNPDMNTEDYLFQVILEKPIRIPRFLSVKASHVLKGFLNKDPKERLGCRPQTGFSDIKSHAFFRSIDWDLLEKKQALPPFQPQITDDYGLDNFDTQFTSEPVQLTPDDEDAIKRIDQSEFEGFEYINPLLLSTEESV

[15] = target: Calcium/calmodulin-dependent protein kinase type 1 (Homo sapiens) (UniProt Q14012); experiment: Inhibition of human CAMK1 assessed as remaining activity at 10 uM in presence of ATP by radiometric kinase assay relative to control
[16] = Toxicity in Emu-Myc driven transgenic mouse transplant model of B-cell lymphoma assessed as increase in weight of spleen at 150 mg/kg, po administered for 9 days; assay type: organism-based; settings: in vivo, 216 h, time 9 day
[17] = target: Ribosomal protein S6 kinase alpha-5 (Homo sapiens) (UniProt O75582); experiment: Inhibition of human MSK1 assessed as remaining activity at 10 uM in presence of ATP by radiometric kinase assay relative to control
[18] = target: Serine/threonine-protein kinase pim-2 (Homo sapiens) (UniProt Q9P1W9); experiment: Inhibition of human PIM2 assessed as remaining activity at 10 uM in presence of ATP by radiometric kinase assay relative to control
[19] = target: Mitogen-activated protein kinase kinase kinase 1 (Homo sapiens) (UniProt Q13233); experiment: Inhibition of human MEKK1 assessed as remaining activity at 10 uM in presence of ATP by radiometric kinase assay relative to control
Mitogen-activated protein kinase kinase kinase 1 (Homo sapiens), sequence (Q13233 whole entry): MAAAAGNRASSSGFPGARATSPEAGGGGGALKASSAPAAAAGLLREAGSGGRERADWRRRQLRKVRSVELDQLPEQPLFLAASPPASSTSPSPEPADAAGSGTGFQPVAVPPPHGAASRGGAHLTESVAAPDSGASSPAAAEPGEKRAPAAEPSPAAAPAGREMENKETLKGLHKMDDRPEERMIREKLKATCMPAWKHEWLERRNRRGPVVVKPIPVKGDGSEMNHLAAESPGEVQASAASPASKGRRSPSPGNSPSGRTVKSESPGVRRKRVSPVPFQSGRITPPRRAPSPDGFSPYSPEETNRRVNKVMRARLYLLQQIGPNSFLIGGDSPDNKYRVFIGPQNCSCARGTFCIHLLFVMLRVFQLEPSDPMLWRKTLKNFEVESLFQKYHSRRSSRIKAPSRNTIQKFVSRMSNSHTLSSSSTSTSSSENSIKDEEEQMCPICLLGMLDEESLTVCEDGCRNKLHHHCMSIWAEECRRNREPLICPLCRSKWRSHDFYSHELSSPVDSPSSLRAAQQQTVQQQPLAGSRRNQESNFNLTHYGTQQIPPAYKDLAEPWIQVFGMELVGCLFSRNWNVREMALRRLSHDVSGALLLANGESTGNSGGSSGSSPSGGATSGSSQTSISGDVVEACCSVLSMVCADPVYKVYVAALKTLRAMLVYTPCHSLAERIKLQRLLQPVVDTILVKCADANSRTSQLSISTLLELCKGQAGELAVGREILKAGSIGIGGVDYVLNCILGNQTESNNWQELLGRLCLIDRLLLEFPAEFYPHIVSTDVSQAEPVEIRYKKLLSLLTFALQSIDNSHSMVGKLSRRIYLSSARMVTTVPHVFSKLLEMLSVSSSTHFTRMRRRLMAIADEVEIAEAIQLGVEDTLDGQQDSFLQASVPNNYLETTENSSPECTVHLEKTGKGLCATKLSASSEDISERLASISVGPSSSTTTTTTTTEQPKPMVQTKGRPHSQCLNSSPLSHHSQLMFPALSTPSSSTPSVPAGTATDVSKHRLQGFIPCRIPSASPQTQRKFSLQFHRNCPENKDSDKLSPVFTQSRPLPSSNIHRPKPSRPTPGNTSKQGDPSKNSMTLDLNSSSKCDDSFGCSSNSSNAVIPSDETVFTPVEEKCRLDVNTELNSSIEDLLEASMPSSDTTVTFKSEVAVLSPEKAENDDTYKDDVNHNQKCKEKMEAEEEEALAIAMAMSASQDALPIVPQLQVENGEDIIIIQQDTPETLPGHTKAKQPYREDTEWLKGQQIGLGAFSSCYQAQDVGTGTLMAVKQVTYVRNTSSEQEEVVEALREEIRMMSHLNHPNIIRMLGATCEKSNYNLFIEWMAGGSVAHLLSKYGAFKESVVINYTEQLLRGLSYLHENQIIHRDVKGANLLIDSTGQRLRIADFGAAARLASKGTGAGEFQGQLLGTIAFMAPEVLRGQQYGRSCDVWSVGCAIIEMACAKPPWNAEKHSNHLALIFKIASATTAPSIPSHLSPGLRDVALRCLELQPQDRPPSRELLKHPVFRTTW

[20] = target: Serine/threonine-protein kinase Nek2 (Homo sapiens) (UniProt P51955); experiment: Inhibition of human NEK2a assessed as remaining activity at 10 uM in presence of ATP by radiometric kinase assay relative to control
[21] = Toxicity in Emu-Myc driven transgenic mouse transplant model of B-cell lymphoma assessed as reduction in weight of lung at 150 mg/kg, po administered for 9 days; assay type: organism-based; settings: in vivo, 216 h, time 9 day
[22] = target: Serine/threonine-protein kinase STK11 (Homo sapiens) (UniProt Q15831); experiment: Inhibition of human LKB1 assessed as remaining activity at 10 uM in presence of ATP by radiometric kinase assay relative to control
[23] = target: RAC-alpha serine/threonine-protein kinase (Homo sapiens) (UniProt P31749); experiment: Inhibition of human PKBa assessed as remaining activity at 10 uM in presence of ATP by radiometric kinase assay relative to control
Mus musculus [24] = experiment: In vivo inhibition of CHK1 in CRTac:Ncr-Fox1 athymic mouse xenografted with human Calu-6 cells assessed as enhanced phosphorylation CHK1 at […] on 150 mg/kg, po in presence of gemcitabine and carboplatin by Western blotting analysis; assay type: functional, organism-based; outline: as §1
[25] = target: Aurora kinase A (Homo sapiens) (UniProt O14965); experiment: Inhibition of human AuroraA assessed as remaining activity at 10 uM in presence of ATP by radiometric kinase assay relative to control
Aurora kinase A (Homo sapiens), sequence (O14965 whole entry): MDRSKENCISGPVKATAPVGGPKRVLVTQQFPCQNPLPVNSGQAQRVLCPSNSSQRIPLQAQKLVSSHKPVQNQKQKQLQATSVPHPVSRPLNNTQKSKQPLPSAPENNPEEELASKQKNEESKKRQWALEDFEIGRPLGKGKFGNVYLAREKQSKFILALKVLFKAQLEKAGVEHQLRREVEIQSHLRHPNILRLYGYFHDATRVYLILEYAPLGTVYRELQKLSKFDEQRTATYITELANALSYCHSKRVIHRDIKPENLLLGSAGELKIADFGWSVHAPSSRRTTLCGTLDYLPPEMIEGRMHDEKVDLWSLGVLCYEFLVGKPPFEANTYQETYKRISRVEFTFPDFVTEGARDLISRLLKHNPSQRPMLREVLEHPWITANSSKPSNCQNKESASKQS

[26] = target: MAP kinase-activated protein kinase 2 (Homo sapiens) (UniProt P49137); experiment: Inhibition of human MAPKAP-K2 assessed as remaining activity at 10 uM in presence of ATP by radiometric kinase assay relative to control
[27] = target: Protein kinase C alpha type (Homo sapiens) (UniProt P17252); experiment: Inhibition of human PKCa assessed as remaining activity at 10 uM in presence of ATP by radiometric kinase assay relative to control
[28] = target: Eukaryotic elongation factor 2 kinase (Homo sapiens) (UniProt O00418); experiment: Inhibition of human EF2K assessed as remaining activity at 10 uM in presence of ATP by radiometric kinase assay relative to control

Work on `N#Cc1cnc(Nc2cc(NC[C@H]3CNCCO3)c(C(F)(F)F)cn2)cn1` [SRA-737] yielded an Activity [1] of 26%, an Activity [2] of 77% and an Activity [3] of 95%. For the same molecule, the Activity [4] was “Non-Toxic”, the Activity [5] was 100% and the Activity [6] was 101%. It also gave an Activity [7] of 75%, an Activity [8] of 82% and an Activity [9] of 98%. The Activity [10] was 37%, the inhibition (Mus musculus [11]) was “Active” and the Activity [12] was 81%. The IC50 [13] was 2100 nM, the Activity [14] was 92% and the Activity [15] was 69%. The Activity [16] was “Toxic”, the Activity [17] was 30% and the Activity [18] was 88%. The Activity [19] was 77%, the Activity [20] was 96% and the Activity [21] was “Toxic”. The Activity [22] was 44%, the Activity [23] was 93% and the Activity (Mus musculus [24]) was “Active”. The Activity [25] was 75%, the Activity [26] was 94% and the Activity [27] was 82%. For the same molecule, the Activity [28] was 98%.
